Structures are written as SMILES. ≈ marks a conversion by molar mass, not a printed value. Calls of active or inactive are those of the source. The rule behind the calls is not given here.

One test deals with T1, Human rhinovirus A protease (Human rhinovirus sp.) (UniProt Q4U254).
T1 sequence (whole entry): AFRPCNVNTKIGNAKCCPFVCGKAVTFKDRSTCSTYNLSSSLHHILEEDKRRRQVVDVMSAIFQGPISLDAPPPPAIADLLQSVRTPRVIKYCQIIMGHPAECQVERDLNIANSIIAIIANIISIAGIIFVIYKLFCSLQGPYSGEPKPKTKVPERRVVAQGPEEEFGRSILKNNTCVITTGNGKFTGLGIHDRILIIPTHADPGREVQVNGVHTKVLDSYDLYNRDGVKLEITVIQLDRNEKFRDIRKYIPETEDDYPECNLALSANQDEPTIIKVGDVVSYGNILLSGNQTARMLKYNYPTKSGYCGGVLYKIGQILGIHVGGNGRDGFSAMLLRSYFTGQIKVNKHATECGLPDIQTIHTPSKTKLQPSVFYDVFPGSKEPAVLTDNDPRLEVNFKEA
The experiment in a line: Irreversible inhibition of Human Rhinovirus (HRV-14) 3C Protease. The conditions noted are these: Rhinovirus B. The procedure, abridged:
(§1)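 For serotype 14 3C protease under irreversible inactivation, reactions were started by adding 50 nM enzyme to 1 µM FRET substrate plus typically three to five inhibitor concentrations, monitored continuously. First-order inactivation rate constants came from nonlinear regression when <20% substrate was consumed; otherwise data were corrected for substrate depletion. kobs/[I] was derived by the slope method.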
Molecule `NC(=O)c1cccc(/C=C/C(=O)OCc2ccccn2)c1` returned a K obs / 1 of 57 M⁻¹ s⁻¹.
`NC(=O)c1cccc(/C=C/C(=O)OCc2ccccc2)c1` had a K obs / 1 of 25 M⁻¹ s⁻¹.
Still for that read-out and setting: then `CCOC(=O)/C=C/c1cc(CN(CC)Cc2ccncc2)cc(C(N)=O)c1`, with 96 M⁻¹ s⁻¹; and `CCOC(=O)/C=C/c1cccc(C(N)=O)c1`, with 52 M⁻¹ s⁻¹; and `CCOC(=O)/C=C/c1cc(CN2CCN(c3ncccn3)CC2)cc(C(N)=O)c1`, with 163 M⁻¹ s⁻¹.
`CCOC(=O)/C=C/c1cc(CN2CCN(c3ccccc3C#N)CC2)cc(C(N)=O)c1` displayed a K obs / 1 of 139 M⁻¹ s⁻¹.
The same measure, in the same setting: then `CCOC(=O)/C=C/c1cc(O)cc(C(N)=O)c1`, with 47 M⁻¹ s⁻¹.
The same measure, in the same setting: with `CCOC(=O)/C=C/c1cc(CN2CCN(C(=O)OCC)CC2)cc(C(N)=O)c1` the figure was 130 M⁻¹ s⁻¹; with `NC(=O)c1cccc(/C=C/C(=O)OCCc2ccccc2)c1`, 83 M⁻¹ s⁻¹.
`CCOC(=O)/C=C/c1cc(CN2CCN(c3ccccn3)CC2)cc(C(N)=O)c1` came in with a K obs / 1 of 269 M⁻¹ s⁻¹.
For the molecule `CCOC(=O)/C=C/c1cc(CO)cc(C(N)=O)c1`, the K obs / 1 came to 54 M⁻¹ s⁻¹.
`CCOC(=O)/C=C/c1cc(CSc2nnc(-c3ccccn3)o2)cc(C(N)=O)c1`: the K obs / 1 is 286 M⁻¹ s⁻¹.
For the molecule `COC(=O)/C=C/c1cccc(C(N)=O)c1`, the K obs / 1 was 28 M⁻¹ s⁻¹.
`NC(=O)c1cccc(/C=C/C(=O)OCCO)c1`: the K obs / 1 is 42 M⁻¹ s⁻¹.

Another test has as its system HeLa. Description: Antiviral activity measured as minimal inhibitory concentration using H1HeLa cells (ATCC) infected with HRV-14. The format is functional. The note with it: Homo sapiens.
For the molecule `CCOC(=O)c1ccc(OCCC2CCN(c3ccc(C)nn3)CC2)cc1` [PIRODAVIR], the MIC stood at 0.03 µM (≈ 0.0111 µg/mL).

In a further test the target is T1, Human rhinovirus A protease (Human rhinovirus sp.). The experiment in a line: Irreversible inhibition of Human Rhinovirus (HRV-14) 3C Protease measured as inactivation constant; no inhibition.
Conditions: not given
The procedure, abridged:
as §1
Consider `CCOC(=O)/C=C/c1cccc(C(=O)O)c1`, for which the “K obs / 1” value is “inactive”.

For the next test the target is unchanged. The experiment in a line: Irreversible inhibition of Human Rhinovirus (HRV-14) 3C Protease measured as inactivation constant; inhibition@ 25. The note with it: concentration not given here. The procedure, abridged: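 FRET-based continuous fluorometric assay of 3C protease activity. Reactions were started by adding 50 nM 3CP to 1 µM substrate across three to five inhibitor concentrations. First-order inactivation rate constants were fitted by nonlinear regression at each concentration. kobs/[I] was taken by the slope method, with data adjusted for substrate depletion where needed.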
Usually inhibition stands for the change of the read-out against control, counted positive when it falls. A high value points to a response far below the control. `CCOC(=O)/C=C/c1cc(C(N)=O)ccc1C` returned an inhibition of 10%.

The target in the next test is T2, Human rhinovirus A protease (Human rhinovirus sp., UniProt Q4U254).
T2 sequence (Q4U254 whole entry): T1 sequence (whole entry)
The experiment in a line: The compound was tested for binding affinity of Human Rhinovirus (HRV) 3C Protease.
Conditions: not given
The procedure, abridged:
(§2)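 Serotype 14 3C protease activity was followed by a fluorescence resonance energy transfer substrate assay, and reversible inhibition constants (Ki) were determined from it.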
By Ki is commonly meant a measure of affinity in units of concentration, obtained from inhibition or displacement. The molecule `NC(=O)c1cccc(/C=C/C(=O)c2ccccn2)c1` had a Ki of 1800 nM.
As for `CN(C)c1ccc(C(=O)/C=C/c2cccc(C(N)=O)c2)cc1`, the affinity, expressed as Ki, was 9000 nM.
With `NC(=O)c1cccc(/C=C/C(=O)c2ccco2)c1`, the affinity corresponds to a Ki of 1900 nM.
In turn, `NC(=O)c1ccc2c(c1)C=CC2=O` showed a Ki of 120 nM.
`COc1ccc(C(=O)/C=C/c2cccc(C(N)=O)c2)cc1` yielded a Ki of 1800 nM.
Still for that read-out and setting: then `NC(=O)c1cccc(/C=C/C(=O)c2ccccc2)c1`, with 400 nM; and `CC(=O)/C=C/c1cccc(C(N)=O)c1`, with 25000 nM.

The target in a further test is T2, Human rhinovirus A protease. The experiment in a line: Inhibition of Human Rhinovirus (HRV-14) 3C Protease.
Conditions: not given
The procedure, abridged:
as §2
Regarding `NC(=O)c1cccc(C=O)c1`, the Ki was determined as 104000 nM.

A further test concerns the target T1, Human rhinovirus A protease (Human rhinovirus sp.). Description: The compound was tested for irreversible inhibition of Human Rhinovirus (HRV) 3C Protease.
Conditions: not given
In outline:
as §1
As to `CCOC(=O)/C=C/c1ccc(OCc2ccccc2)c(C(N)=O)c1`, the K obs / 1 was found to be 30 M⁻¹ s⁻¹.

A further test concerns the target T2, Human rhinovirus A protease. Description: The compound was tested for reversible inhibition of Human Rhinovirus (HRV) 3C Protease.
Conditions: not given
Take `CCOC(=O)/C(C#N)=C/c1cccc(C(N)=O)c1`: the Ki stood at 1500 nM.

The next test deals with HeLa. The experiment in a line: Antiviral activity using H1HeLa cells (ATCC) infected with HRV-14 (range). The format is functional, cell-based. The conditions noted are these: Homo sapiens. In outline:
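H1-HeLa cells were grown in MEM with 10% FBS and infected with HRV-14 at moi 0.08, or mock-infected with medium. Cells were resuspended at 8 × 10^5 cells/mL with drug and read 2 days later by XTT/PMS formazan absorbance at 450/650 nm. EC50 is the concentration restoring formazan to 50% of drug-free uninfected cells. Values come from a single run or the mean of ≥2.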
By EC50 is commonly meant the concentration at which the effect is half-maximal. Low values mean a more potent agent, high ones a less potent agent. As for `CCOC(=O)c1ccc(OCCC2CCN(c3ccc(C)nn3)CC2)cc1` [PIRODAVIR], the 50% effective concentration (EC50) was 20 nM.

The values above are taken from ChEMBL document CHEMBL1132923, “Substituted benzamide inhibitors of human rhinovirus 3C protease: structure-based design, synthesis, and biological evaluation” (J Med Chem, 2000).
